Measured values pooled from the literature.
Each line is one published result; the experiments were not run side by side.

COc1cccc2c1C(=O)c1c(O)c3c(c(O)c1C2=O)C[C@@](O)(C(=O)CO)C[C@@H]3O[C@H]1C[C@H](N)[C@H](O)[C@H](C)O1 — inhibition (NCI-H1299; cell growth or viability, MTT; 2.5 µM): 95.7%
CC#CCOc1ccc(/C=C/c2cc(OC)cc(OC)c2-c2cnnn2C(=O)NCCc2ccccc2)cc1 — inhibition (RAW264.7; NO release, inhibitor, Griess; 10 µM, LPS-stimulated): 82.3%
CC(=O)c1ccc(Oc2ccc(C(=O)C(Cl)Cl)cc2[N+](=O)[O-])cc1 — inhibition (NCI-H1299; cell growth or viability, MTT; 2.5 µM): 92.2%
CCCOc1ccc(/C=C/c2cc(OC)cc(OC)c2-c2cnnn2C(=O)NCCc2ccccc2)cc1 — inhibition (RAW264.7; NO release, inhibitor, Griess; 10 µM, LPS-stimulated): 69.3%
C=CC(=O)NC1CCN(c2ncc3ncnc(Nc4ccc(Oc5ccc6c(c5)ncn6C)c(C)c4)c3n2)CC1 — EC50 (COR-L279; cell growth or viability): 0.00754 µM
CN(Cc1ccc(C(C)(C)C)cc1)Cc1cccc2ccccc12 — inhibition zone (Trichophyton mentagrophytes; microbial growth, disc diffusion; ATCC18748; 0.256 µg/mL, 72 h): ≥ 55 mm
N#Cc1ccc(Oc2ccc(C(=O)C(Cl)Cl)cc2[N+](=O)[O-])cc1 — inhibition (NCI-H1299; cell growth or viability, MTT; 2.5 µM): 96.2%
N#Cc1c(-c2ccc(Cl)cc2Cl)c(C(N)=S)c(N)n(N)c1=O — inhibition zone (Enterobacter cloacae; microbial growth, well diffusion; ATCC23355; 500 µg/mL): 18 mm
C#CCOc1ccc(/C=C/c2cc(OC)cc(OC)c2-c2cnnn2C(=O)NCCc2ccccc2)cc1 — inhibition (RAW264.7; NO release, inhibitor, Griess; 10 µM, LPS-stimulated): 50.4%
O=C1C=C2NCCc3c[nH]c(c32)C1=O — IC50 (Babesia divergens; parasite growth, SYBR Green; 60 h, blood stage): 10 µM
C#CCOc1ccc(/C=C/c2cc(OC)cc(OC)c2-c2cnnn2C(=O)NCC)cc1 — inhibition (RAW264.7; NO release, inhibitor, Griess; 10 µM, LPS-stimulated): 71.3%
CN(Cc1ccc(C2(C(F)(F)F)CC2)cc1)Cc1cccc2ccccc12.Cl — MFC (Trichophyton mentagrophytes; microbial killing, broth dilution; ATCC18748; 72 h): 8000 µg/mL
